Format in all cases: cell-based
Experiment [1] has as its target Muscarinic acetylcholine receptor M3 (Homo sapiens, UniProt P20309). Description: Inhibition of [3H]NMS binding to human muscarinic acetylcholine receptor M3 in transfected CHO cells. The procedure, abridged:
(§1)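 Membranes from CHO-K1 cells expressing one human muscarinic subtype, harvested at 70-90% confluency. Incubated in 10 mM Na+/K+ PO4 pH 7.4 with 0.1 nM [3H]NMS and test compound for 120 min at 25 °C; atropine defined nonspecific binding. Filtration and scintillation counting. IC50 by logit fit, Ki by Cheng–Prusoff with KD (nM) M1 1.28, M2 0.85, M3 0.94, M4 3.10, M5 0.79. At least three tests, geometric mean.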

Experiment [2] has as its target T1, Muscarinic acetylcholine receptor M4 (Homo sapiens, UniProt P08173).
T1 sequence (P08173 whole entry): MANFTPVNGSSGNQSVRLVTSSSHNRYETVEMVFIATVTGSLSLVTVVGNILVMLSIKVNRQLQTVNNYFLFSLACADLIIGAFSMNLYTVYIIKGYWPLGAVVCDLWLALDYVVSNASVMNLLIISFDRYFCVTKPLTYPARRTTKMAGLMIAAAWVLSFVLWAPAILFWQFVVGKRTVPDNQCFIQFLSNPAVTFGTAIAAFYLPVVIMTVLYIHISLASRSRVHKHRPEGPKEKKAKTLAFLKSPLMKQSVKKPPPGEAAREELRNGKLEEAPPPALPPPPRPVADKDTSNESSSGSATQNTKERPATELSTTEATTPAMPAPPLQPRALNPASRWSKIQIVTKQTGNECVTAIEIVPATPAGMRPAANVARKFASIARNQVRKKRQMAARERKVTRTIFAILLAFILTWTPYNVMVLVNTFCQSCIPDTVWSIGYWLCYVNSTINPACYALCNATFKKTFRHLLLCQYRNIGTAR
Description: Inhibition of [3H]NMS binding to human muscarinic acetylcholine receptor M4 in transfected CHO cells. The procedure, abridged: as §1

Experiment [3] concerns the target T2, Muscarinic acetylcholine receptor M5 (Homo sapiens, UniProt P08912).
T2 sequence (P08912 whole entry): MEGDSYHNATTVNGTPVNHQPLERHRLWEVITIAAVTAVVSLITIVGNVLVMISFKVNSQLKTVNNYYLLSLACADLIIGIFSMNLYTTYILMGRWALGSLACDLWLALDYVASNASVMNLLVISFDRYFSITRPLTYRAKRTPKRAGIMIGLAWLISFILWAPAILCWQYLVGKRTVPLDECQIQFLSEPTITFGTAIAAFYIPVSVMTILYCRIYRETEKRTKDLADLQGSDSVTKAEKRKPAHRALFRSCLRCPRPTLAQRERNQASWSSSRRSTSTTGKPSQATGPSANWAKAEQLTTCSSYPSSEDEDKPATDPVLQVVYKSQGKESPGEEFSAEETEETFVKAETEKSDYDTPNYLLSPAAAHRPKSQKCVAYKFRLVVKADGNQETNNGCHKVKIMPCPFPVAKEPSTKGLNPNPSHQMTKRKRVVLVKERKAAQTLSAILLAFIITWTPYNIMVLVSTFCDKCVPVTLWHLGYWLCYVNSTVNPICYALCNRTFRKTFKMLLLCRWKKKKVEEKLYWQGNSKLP
Description: Inhibition of [3H]NMS binding to human muscarinic acetylcholine receptor M5 in transfected CHO cells. The essentials: as §1

For experiment [4], the target named is T3, Muscarinic acetylcholine receptor M1 (Homo sapiens, UniProt P11229).
T3 sequence (P11229 whole entry): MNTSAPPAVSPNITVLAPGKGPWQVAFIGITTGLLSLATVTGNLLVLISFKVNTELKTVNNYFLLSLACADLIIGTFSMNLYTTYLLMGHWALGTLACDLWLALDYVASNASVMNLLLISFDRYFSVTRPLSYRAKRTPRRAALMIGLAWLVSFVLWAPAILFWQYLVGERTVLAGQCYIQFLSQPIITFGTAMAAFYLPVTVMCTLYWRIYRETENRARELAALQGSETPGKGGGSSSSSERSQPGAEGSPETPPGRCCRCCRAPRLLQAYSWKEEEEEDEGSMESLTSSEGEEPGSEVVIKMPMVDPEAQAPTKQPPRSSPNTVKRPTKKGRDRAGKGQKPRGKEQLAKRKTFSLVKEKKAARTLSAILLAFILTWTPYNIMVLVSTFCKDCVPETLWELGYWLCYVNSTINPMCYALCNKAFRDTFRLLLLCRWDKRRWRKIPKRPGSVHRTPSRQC
Kind of experiment: Inhibition of [3H]NMS binding to human muscarinic acetylcholine receptor M1 in transfected CHO cells. The essentials: as §1

For experiment [5], the target named is T4, Muscarinic acetylcholine receptor M2 (Homo sapiens, UniProt P08172).
T4 sequence (P08172 whole entry): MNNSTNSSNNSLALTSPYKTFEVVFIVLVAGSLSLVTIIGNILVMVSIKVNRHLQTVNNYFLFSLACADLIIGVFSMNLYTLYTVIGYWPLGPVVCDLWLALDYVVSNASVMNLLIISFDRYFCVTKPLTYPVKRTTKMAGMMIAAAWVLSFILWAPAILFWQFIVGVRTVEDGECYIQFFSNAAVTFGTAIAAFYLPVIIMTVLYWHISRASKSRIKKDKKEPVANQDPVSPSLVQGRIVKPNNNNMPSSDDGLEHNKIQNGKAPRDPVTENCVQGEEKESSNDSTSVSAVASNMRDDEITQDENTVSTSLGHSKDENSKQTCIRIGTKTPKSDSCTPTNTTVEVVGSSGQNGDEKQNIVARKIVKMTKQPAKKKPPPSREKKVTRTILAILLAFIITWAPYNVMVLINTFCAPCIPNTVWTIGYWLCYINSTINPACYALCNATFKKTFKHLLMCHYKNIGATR
Description: Inhibition of [3H]-NMS binding to human muscarinic acetylcholine receptor M2 in transfected CHO cells. The essentials: as §1

Consider two molecules from ChEMBL document CHEMBL1135505, “Synthesis and pharmacology of benzoxazines as highly selective antagonists at M(4) muscarinic receptors” (J Med Chem, 2002).

Each structure is given as a SMILES string.

Sequence of Muscarinic acetylcholine receptor M3 (P20309 whole entry): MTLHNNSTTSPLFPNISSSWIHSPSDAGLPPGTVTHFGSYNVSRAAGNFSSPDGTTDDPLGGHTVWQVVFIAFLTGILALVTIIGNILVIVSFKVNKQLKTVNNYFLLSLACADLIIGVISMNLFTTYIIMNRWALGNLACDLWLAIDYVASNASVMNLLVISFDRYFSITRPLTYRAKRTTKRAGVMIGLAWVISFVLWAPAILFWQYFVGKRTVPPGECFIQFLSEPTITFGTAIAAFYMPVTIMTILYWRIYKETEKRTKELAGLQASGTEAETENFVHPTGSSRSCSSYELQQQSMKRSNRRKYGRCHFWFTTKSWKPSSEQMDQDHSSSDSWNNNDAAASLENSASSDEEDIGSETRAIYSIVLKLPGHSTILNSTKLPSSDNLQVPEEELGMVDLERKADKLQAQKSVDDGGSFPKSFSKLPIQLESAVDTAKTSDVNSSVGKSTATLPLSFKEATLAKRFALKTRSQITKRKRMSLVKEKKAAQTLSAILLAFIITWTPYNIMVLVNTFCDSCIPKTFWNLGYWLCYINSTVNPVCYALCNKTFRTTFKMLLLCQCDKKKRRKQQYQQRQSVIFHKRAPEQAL

The Ki is a dissociation constant, usually derived from enzyme kinetics or from competition with a known ligand. The low end stands for tighter binding, the high end for weaker binding. As to `CCCc1[nH]c2ccc3c(c2c1C(=O)OCC)CN1CCc2cc(SC)ccc2C1O3` (stereo not given), the inhibitory constant (Ki) in experiment [1] is 0.1 µM; in experiment [2] it was 0.001 µM; in experiment [3] it was 2.4 µM; in experiment [4], 0.871 µM; in experiment [5], 1.45 µM.

For the molecule `CCOC(=O)c1c(C)[nH]c2ccc3c(c12)CN1CCc2cc(Cl)ccc2C1O3` (stereo not given), the Ki is 2.75 µM in experiment [1]; 0.363 µM in experiment [2]; 5.37 µM in experiment [3]; 5.13 µM in experiment [4]; 3.24 µM in experiment [5].
